From ChEMBL document CHEMBL4665726, “Development of a selective HDAC inhibitor aimed at reactivating the HIV latent reservoir” (Bioorg Med Chem Lett, 2020)

Experiments:
[1] = target: T1, Class 1 histone deacetylase (Homo sapiens, UniProt Q13547+O15379+Q92769+Q9BY41); test: Inhibition of Class 1 HDAC in VSV-G-pseudotyped HIV infected human 2C4 cell Jurkat model assessed as reactivation of HIV latency in presence of 5% NHS by fluorescent reporter gene assay
Summary of the method: (§1)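 Latently infected Jurkat 2C4 cells (HIV latency model) were tested for reactivation of silenced provirus in parallel at two normal human serum levels: 0.1% and 5%. The paired runs gauge the potency shift from plasma protein binding.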

[2] = target: T1, Class 1 histone deacetylase; test: Inhibition of Class 1 HDAC in VSV-G-pseudotyped HIV infected human 2C4 cell Jurkat model assessed as reactivation of HIV latency in presence of 0.1% NHS by fluorescent reporter gene assay; summary of the method: as §1
[3] = target: T2, Histone deacetylase 8 (Homo sapiens, UniProt Q9BY41); test: Inhibition of HDAC8 (unknown origin)
T2 sequence (Q9BY41 whole entry): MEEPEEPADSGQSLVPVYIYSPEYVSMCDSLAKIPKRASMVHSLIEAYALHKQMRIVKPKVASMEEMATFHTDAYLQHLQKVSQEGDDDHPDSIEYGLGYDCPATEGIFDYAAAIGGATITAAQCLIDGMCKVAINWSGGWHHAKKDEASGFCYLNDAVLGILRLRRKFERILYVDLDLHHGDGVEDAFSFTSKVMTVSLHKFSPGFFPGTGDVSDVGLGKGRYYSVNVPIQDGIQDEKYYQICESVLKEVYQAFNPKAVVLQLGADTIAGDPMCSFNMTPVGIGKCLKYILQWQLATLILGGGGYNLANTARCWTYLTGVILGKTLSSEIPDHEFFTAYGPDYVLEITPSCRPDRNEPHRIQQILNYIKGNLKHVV

[4] = target: T3, Protein deacetylase HDAC6 (Homo sapiens, UniProt Q9UBN7); test: Inhibition of HDAC6 (unknown origin)
T3 sequence (Q9UBN7 whole entry): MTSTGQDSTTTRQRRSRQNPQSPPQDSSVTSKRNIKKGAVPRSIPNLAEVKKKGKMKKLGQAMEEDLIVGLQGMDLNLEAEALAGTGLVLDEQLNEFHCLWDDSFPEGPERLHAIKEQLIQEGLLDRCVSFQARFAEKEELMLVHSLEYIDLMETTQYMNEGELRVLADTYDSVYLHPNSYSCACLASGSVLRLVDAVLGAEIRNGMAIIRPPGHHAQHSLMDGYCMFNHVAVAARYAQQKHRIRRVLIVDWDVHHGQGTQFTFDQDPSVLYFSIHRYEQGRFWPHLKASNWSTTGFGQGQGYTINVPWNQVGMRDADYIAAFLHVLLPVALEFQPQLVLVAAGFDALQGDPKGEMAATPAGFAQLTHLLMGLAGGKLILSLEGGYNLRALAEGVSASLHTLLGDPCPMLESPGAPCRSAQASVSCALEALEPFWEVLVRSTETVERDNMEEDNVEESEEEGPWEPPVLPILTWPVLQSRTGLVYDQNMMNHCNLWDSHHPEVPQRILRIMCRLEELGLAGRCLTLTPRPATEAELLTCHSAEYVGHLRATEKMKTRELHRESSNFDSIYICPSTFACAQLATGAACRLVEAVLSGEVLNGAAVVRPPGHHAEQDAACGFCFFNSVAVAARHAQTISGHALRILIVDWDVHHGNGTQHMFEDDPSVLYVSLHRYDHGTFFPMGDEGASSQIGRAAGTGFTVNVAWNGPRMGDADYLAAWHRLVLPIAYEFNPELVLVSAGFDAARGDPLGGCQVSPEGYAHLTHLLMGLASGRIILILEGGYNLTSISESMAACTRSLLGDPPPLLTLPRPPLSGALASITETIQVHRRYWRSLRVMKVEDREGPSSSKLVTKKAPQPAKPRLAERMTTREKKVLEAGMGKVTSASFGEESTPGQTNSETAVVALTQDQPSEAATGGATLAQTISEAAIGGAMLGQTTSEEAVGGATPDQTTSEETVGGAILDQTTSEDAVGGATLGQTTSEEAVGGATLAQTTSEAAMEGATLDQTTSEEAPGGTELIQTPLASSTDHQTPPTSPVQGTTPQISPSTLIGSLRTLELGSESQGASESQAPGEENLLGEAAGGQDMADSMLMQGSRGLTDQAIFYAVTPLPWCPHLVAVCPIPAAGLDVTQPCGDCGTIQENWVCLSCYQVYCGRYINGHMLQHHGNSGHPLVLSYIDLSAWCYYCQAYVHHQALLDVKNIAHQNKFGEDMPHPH

[5] = target: Histone deacetylase 2 (Homo sapiens, UniProt Q92769); test: Inhibition of HDAC2 (unknown origin)
[6] = target: Histone deacetylase 3 (Homo sapiens, UniProt O15379); test: Inhibition of HDAC3 (unknown origin)
[7] = target: Histone deacetylase 1 (Homo sapiens, UniProt Q13547); test: Inhibition of HDAC1 (unknown origin)
[8] = Apparent permeability of the compound; assay type: ADME; details: not told
[9] = Oral bioavailability in Wistar Han rat at 10 mg/kg; assay type: ADME, organism-based; details: in vivo
[10] = Half life in Wistar Han rat at 2 mg/kg, iv or 10 mg/kg, po; assay type: ADME, organism-based; details: in vivo
[11] = Unbound volume of distribution in Wistar Han rat at 2 mg/kg, iv or 10 mg/kg, po; assay type: ADME, organism-based; details: in vivo
[12] = Unbound clearance in Wistar Han rat at 2 mg/kg, iv or 10 mg/kg, po; assay type: ADME, organism-based; details: in vivo

Chain of Histone deacetylase 2 (Q92769 whole entry): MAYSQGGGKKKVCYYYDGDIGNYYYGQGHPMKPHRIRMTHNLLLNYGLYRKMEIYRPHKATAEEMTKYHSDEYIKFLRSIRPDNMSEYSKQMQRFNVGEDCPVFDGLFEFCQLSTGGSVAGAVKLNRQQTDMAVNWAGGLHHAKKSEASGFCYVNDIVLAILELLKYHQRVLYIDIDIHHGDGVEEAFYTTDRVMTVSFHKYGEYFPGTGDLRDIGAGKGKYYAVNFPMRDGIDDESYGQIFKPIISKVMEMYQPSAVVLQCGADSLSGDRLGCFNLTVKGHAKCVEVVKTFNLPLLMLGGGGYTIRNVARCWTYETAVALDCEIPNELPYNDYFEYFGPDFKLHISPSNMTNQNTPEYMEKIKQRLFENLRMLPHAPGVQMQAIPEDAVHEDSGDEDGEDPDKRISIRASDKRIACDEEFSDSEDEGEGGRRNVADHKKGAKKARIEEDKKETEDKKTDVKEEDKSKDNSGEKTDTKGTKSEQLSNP
Chain of Histone deacetylase 3 (O15379 whole entry): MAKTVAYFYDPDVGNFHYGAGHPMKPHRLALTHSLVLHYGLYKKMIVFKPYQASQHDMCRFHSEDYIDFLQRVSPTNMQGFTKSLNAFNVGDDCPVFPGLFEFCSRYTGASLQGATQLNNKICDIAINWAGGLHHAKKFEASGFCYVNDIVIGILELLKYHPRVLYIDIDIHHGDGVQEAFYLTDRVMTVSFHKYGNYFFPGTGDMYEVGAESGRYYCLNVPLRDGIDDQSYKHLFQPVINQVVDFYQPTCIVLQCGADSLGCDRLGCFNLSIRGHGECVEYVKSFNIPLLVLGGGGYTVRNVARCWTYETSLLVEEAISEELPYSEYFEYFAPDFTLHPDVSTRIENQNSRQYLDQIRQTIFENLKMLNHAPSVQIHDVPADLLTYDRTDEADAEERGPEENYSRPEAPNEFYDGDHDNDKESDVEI
Chain of Histone deacetylase 1 (Q13547 whole entry): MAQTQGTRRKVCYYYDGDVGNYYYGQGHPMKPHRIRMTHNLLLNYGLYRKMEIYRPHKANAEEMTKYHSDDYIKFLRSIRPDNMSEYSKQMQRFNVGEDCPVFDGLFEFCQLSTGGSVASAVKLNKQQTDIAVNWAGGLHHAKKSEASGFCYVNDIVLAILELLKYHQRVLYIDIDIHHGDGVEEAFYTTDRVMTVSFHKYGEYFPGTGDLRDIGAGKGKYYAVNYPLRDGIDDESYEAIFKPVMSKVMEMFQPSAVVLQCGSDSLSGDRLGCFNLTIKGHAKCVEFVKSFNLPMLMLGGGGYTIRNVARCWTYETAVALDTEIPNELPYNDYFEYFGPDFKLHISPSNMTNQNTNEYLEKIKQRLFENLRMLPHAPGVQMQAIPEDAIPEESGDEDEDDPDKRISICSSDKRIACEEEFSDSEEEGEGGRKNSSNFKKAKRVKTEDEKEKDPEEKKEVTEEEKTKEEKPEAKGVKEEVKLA

Row | Compound | EC50 [1] | EC50 [2] | IC50 [3] | IC50 [4] | IC50 [5] | IC50 [6] | IC50 [7] | Papp [8] | bioavailability [9] | half-life [10] | Vdu [11] | CL free [12]
1 | CCC(=O)CCCCC[C@H](NC(=O)[C@H]1CC12CCN(C)CC2)c1[nH]c(-c2ccc(F)cc2F)nc1C#N | 1260 nM | 1233 nM | 20700 nM | 14800 nM | 155 nM | 18.9 nM | 35.2 nM |  |  |  |  | 
2 | CCC(=O)CCCCC[C@H](NC(=O)C1CN(C)C1)c1[nH]c(-c2ccccc2)nc1C(N)=O | 269 nM | 294 nM | 5420 nM | 9830 nM | 18.1 nM | 2.5 nM | 1.9 nM | 1.1 ×10⁻⁶ cm/s | 0% | 6.4 h | 45 L/kg | 166 mL/min/kg
3 | CCC(=O)CCCCC[C@H](NC(=O)c1cncs1)c1[nH]c(-c2ccc(F)cc2)nc1C#N | 1111 nM | 254 nM | 12300 nM | > 45000 nM | 51.3 nM | 3.1 nM | 10.6 nM |  |  |  |  | 
4 | CCC(=O)CCCCCC(NC(=O)c1cncs1)c1[nH]c(-c2ccccc2)nc1C(=O)N1CCOCC1 (stereo unspecified) | 3771 nM | 2729 nM | 16800 nM | 19000 nM | 159 nM | 19.1 nM | 43.6 nM |  |  |  |  | 
5 | CCC(=O)CCCCCC(NC(=O)c1cncs1)c1[nH]c(-c2ccccc2)nc1C(=O)NCCN(C)C (stereo unspecified) | 853 nM | 1142 nM | 5340 nM | > 45000 nM | 53.1 nM | 4.5 nM | 13.5 nM |  |  |  |  | 
6 | CCC(=O)CCCCC[C@H](NC(=O)C12CCN(CC1)CC2)c1[nH]c(-c2ccc(F)cc2)nc1C#N | 2207 nM | 1731 nM | 6930 nM | > 45000 nM | 26.9 nM | 2.4 nM | 6.2 nM |  |  |  |  | 
7 | CCC(=O)CCCCC[C@H](NC(=O)[C@H]1CC12CCN(C)CC2)c1[nH]c(-c2ccc(F)cc2)nc1C#N | 409 nM | 233 nM |  |  |  |  | 3.8 nM | 1.7 ×10⁻⁶ cm/s | 1% | 4 h | 40 L/kg | 244 mL/min/kg
8 | CCC(=O)CCCCC[C@H](NC(=O)C1CN(C)C1)c1[nH]c(-c2ccc(F)cc2)nc1C(N)=O | 643 nM | 775 nM | 5380 nM | 15900 nM | 34.4 nM | 3.6 nM | 3.5 nM |  |  |  |  | 
9 | CCC(=O)CCCCC[C@H](NC(=O)C1CN(C)C1)c1[nH]c(-c2ccc(F)cc2)nc1C#N | 2071 nM | 1564 nM | 19700 nM | 36900 nM | 117 nM | 13.8 nM | 25.9 nM |  |  |  |  | 
10 | CCC(=O)CCCCC[C@H](NC(=O)[C@H]1CC12CCN(C)CC2)c1[nH]c(-c2ccccc2F)nc1C#N | 1162 nM | 566 nM | 39600 nM | 22500 nM | 96 nM | 10.7 nM | 17 nM |  |  |  |  | 
